# Laboratory results reported in ChEMBL document CHEMBL4152234, “Aminobenzothiazole derivatives stabilize the thermolabile p53 cancer mutant Y220C and show anticancer activity in p53-Y220C cell lines” (Eur J Med Chem, 2018).
# Activity calls are given as the source filed them. No cut-off for these calls is given here.
# Tests used:
# [1] = tested on: Cellular tumor antigen p53 (Homo sapiens), P04637 [Y220C]; test: Activation of p53 Y220C mutant in human NUGC3 cells assessed as change in ATR mRNA level at 60 uM after 18 hrs by RT-PCR method relative to control; format: cell-based
# Procedure, shortened: (§1)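 p53 signalling qPCR array covering 84 genes. Cells were exposed for 18 h, with 0.5% DMSO in both compound and control samples. Total RNA was extracted and purified. Fold-changes were calculated by ΔΔCt using β2-microglobulin (B2M) as the housekeeping gene. Two independent biological replicates were run per cell line.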
# [2] = tested on: Cellular tumor antigen p53 (Homo sapiens), P04637 [Y220C]; test: Activation of p53 Y220C mutant in human NUGC3 cells assessed as change in BBC3 mRNA level at 60 uM after 18 hrs by RT-PCR method relative to control; format: cell-based; procedure, shortened: as §1
# [3] = tested on: Cellular tumor antigen p53 (Homo sapiens), P04637 [Y220C]; test: Activation of p53 Y220C mutant in human NUGC3 cells assessed as change in APAF1 mRNA level at 60 uM after 18 hrs by RT-PCR method relative to control; format: cell-based; procedure, shortened: as §1
# [4] = tested on: Cellular tumor antigen p53 (Homo sapiens), P04637 [Y220C]; test: Activation of p53 Y220C mutant in human NUGC3 cells assessed as change in BRCA1 mRNA level at 60 uM after 18 hrs by RT-PCR method relative to control; format: cell-based; procedure, shortened: as §1
# [5] = tested on: Cellular tumor antigen p53 (Homo sapiens), P04637 [Y220C]; test: Activation of p53 Y220C mutant in human NUGC3 cells assessed as change in CHEK2 mRNA level at 60 uM after 18 hrs by RT-PCR method relative to control; format: cell-based; procedure, shortened: as §1
# [6] = tested on: Cellular tumor antigen p53 (Homo sapiens), P04637 [Y220C]; test: Activation of p53 Y220C mutant in human NUGC3 cells assessed as change in MSH2 mRNA level at 60 uM after 18 hrs by RT-PCR method relative to control; format: cell-based
# Procedure, shortened: (§2)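 p53 signalling qPCR array covering 84 p53 pathway genes. Cells were exposed for 18 h, and compound and control wells both held 0.5% DMSO. Total RNA was extracted and purified. Fold-changes were calculated by the ΔΔCt method against the untreated sample, with β2-microglobulin (B2M) as the housekeeping gene. Each cell line was run in two independent biological replicates.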
# [7] = tested on: Cellular tumor antigen p53 (Homo sapiens), P04637 [Y220C]; test: Activation of p53 Y220C mutant in human NUGC3 cells assessed as change in BTG2 mRNA level at 60 uM after 18 hrs by RT-PCR method relative to control; format: cell-based; procedure, shortened: as §1
# [8] = tested on: Cellular tumor antigen p53 (Homo sapiens), P04637 [Y220C]; test: Activation of p53 Y220C mutant in human NUGC3 cells assessed as change in ESR1 mRNA level at 60 uM after 18 hrs by RT-PCR method relative to control; format: cell-based; procedure, shortened: as §1
# [9] = tested on: Cellular tumor antigen p53 (Homo sapiens), P04637 [Y220C]; test: Activation of p53 Y220C mutant in human NUGC3 cells assessed as change in TNFRSF10B mRNA level at 60 uM after 18 hrs by RT-PCR method relative to control; format: cell-based; procedure, shortened: as §2
# [10] = tested on: Cellular tumor antigen p53 (Homo sapiens), P04637 [Y220C]; test: Activation of p53 Y220C mutant in human NUGC3 cells assessed as change in HDAC1 mRNA level at 60 uM after 18 hrs by RT-PCR method relative to control; format: cell-based; procedure, shortened: as §1
# [11] = tested on: Cellular tumor antigen p53 (Homo sapiens), P04637 [Y220C]; test: Activation of p53 Y220C mutant in human NUGC3 cells assessed as change in MDM4 mRNA level at 60 uM after 18 hrs by RT-PCR method relative to control; format: cell-based; procedure, shortened: as §2
# [12] = tested on: Cellular tumor antigen p53 (Homo sapiens), P04637 [Y220C]; test: Activation of p53 Y220C mutant in human NUGC3 cells assessed as change in BCL2A1 mRNA level at 60 uM after 18 hrs by RT-PCR method relative to control; format: cell-based; procedure, shortened: as §1
# [13] = tested on: Cellular tumor antigen p53 (Homo sapiens), P04637 [Y220C]; test: Activation of p53 Y220C mutant in human NUGC3 cells assessed as change in CRADD mRNA level at 60 uM after 18 hrs by RT-PCR method relative to control; format: cell-based; procedure, shortened: as §1
# [14] = tested on: Cellular tumor antigen p53 (Homo sapiens), P04637 [Y220C]; test: Activation of p53 Y220C mutant in human NUGC3 cells assessed as change in CCNB1 mRNA level at 60 uM after 18 hrs by RT-PCR method relative to control; format: cell-based; procedure, shortened: as §1
# [15] = molecular target: T1, Cellular tumor antigen p53 (Homo sapiens, UniProt P04637); test: Activation of p53 in human NUGC4 cells assessed as change in ATR mRNA level at 60 uM after 18 hrs by RT-PCR method relative to control; format: cell-based; conditions: read-out: FC; procedure, shortened: as §2
# [16] = molecular target: T1, Cellular tumor antigen p53; test: Activation of p53 in human NUGC4 cells assessed as change in F0X03 mRNA level at 60 uM after 18 hrs by RT-PCR method relative to control; format: cell-based; conditions: read-out: FC
# Procedure, shortened: (§3)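 p53 signaling qPCR array of 84 p53-pathway genes. Cells were treated in 6-well plates for 18 h with 0.5% DMSO in compound and control samples. Total RNA was extracted and fold-changes were obtained by the ΔΔCt method against untreated control, with β2-microglobulin (B2M) as housekeeping gene. Two independent biological replicates per cell line.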
# [17] = molecular target: T1, Cellular tumor antigen p53; test: Activation of p53 in human NUGC4 cells assessed as change in CCNG1 mRNA level at 60 uM after 18 hrs by RT-PCR method relative to control; format: cell-based; conditions: read-out: FC; procedure, shortened: as §3
# [18] = molecular target: T1, Cellular tumor antigen p53; test: Activation of p53 in human NUGC4 cells assessed as change in E2F1 mRNA level at 60 uM after 18 hrs by RT-PCR method relative to control; format: cell-based; conditions: read-out: FC; procedure, shortened: as §3
# [19] = molecular target: T1, Cellular tumor antigen p53; test: Activation of p53 in human NUGC4 cells assessed as change in DNMT1 mRNA level at 60 uM after 18 hrs by RT-PCR method relative to control; format: cell-based; conditions: read-out: FC; procedure, shortened: as §3
# [20] = molecular target: T1, Cellular tumor antigen p53; test: Activation of p53 in human NUGC4 cells assessed as change in KAT2B mRNA level at 60 uM after 18 hrs by RT-PCR method relative to control; format: cell-based; conditions: read-out: FC; procedure, shortened: as §3
# [21] = molecular target: T1, Cellular tumor antigen p53; test: Activation of p53 in human NUGC4 cells assessed as change in TADA3 mRNA level at 60 uM after 18 hrs by RT-PCR method relative to control; format: cell-based; conditions: read-out: FC
# [22] = molecular target: T1, Cellular tumor antigen p53; test: Activation of p53 in human NUGC4 cells assessed as change in BID mRNA level at 60 uM after 18 hrs by RT-PCR method relative to control; format: cell-based; conditions: read-out: FC; procedure, shortened: as §2
# [23] = molecular target: T1, Cellular tumor antigen p53; test: Activation of p53 in human NUGC4 cells assessed as change in CASP2 mRNA level at 60 uM after 18 hrs by RT-PCR method relative to control; format: cell-based; conditions: read-out: FC; procedure, shortened: as §3
# [24] = molecular target: T1, Cellular tumor antigen p53; test: Activation of p53 in human NUGC4 cells assessed as change in CRADD mRNA level at 60 uM after 18 hrs by RT-PCR method relative to control; format: cell-based; conditions: read-out: FC; procedure, shortened: as §3
# [25] = molecular target: T1, Cellular tumor antigen p53; test: Activation of p53 in human NUGC4 cells assessed as change in CDK4 mRNA level at 60 uM after 18 hrs by RT-PCR method relative to control; format: cell-based; conditions: read-out: FC; procedure, shortened: as §3
# [26] = molecular target: T1, Cellular tumor antigen p53; test: Activation of p53 in human NUGC4 cells assessed as change in XRCC5 mRNA level at 60 uM after 18 hrs by RT-PCR method relative to control; format: cell-based; conditions: read-out: FC
# [27] = tested on: Cellular tumor antigen p53 (Homo sapiens), P04637 [Y220C]; test: Activation of p53 Y220C mutant in human HuH7 cells assessed as increase in MDM2 mRNA level at 30 uM after 18 hrs by RT-PCR method; format: cell-based
# Procedure, shortened: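 Real-time PCR. Cells were treated for 18 h, with 0.5% DMSO in both compound and control samples. Relative mRNA levels were quantified by the ΔΔCt method as fold-change against the untreated sample. Each sample was measured in triplicate, and data are given as mean ± SEM with an unpaired t-test.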
# Huh-7 = test: Upregulation of p21 mRNA level in p53 Y220C mutant knockout human HuH7 cells at 30 uM after 18 hrs by RT-PCR method; format: functional, cell-based
structure (smiles),measurement,setting,value
CCNC(=O)c1c(O)c(I)c(-n2cccc2)c2sc(N(CC)CC)nc12,fold change (FC),[1],1
same,fold change (FC),[2],2.6
same,fold change (FC),[3],1.2
same,fold change (FC),[4],0.6
same,fold change (FC),[5],1.1
same,fold change (FC),[6],5.3
same,fold change (FC),[7],1.9
same,fold change (FC),[8],2.3
same,fold change (FC),[9],1.8
same,fold change (FC),[10],0.6
same,fold change (FC),[11],1.3
same,fold change (FC),[12],3.9
same,fold change (FC),[13],1.1
same,fold change (FC),[14],1.1
same,fold induction at 60 µM,[15],0.9
same,fold induction at 60 µM,[16],0.8
same,fold induction at 60 µM,[17],1
same,fold induction at 60 µM,[18],0.5
same,fold induction at 60 µM,[19],0.8
same,fold induction at 60 µM,[20],1
same,fold induction at 60 µM,[21],1
same,fold induction at 60 µM,[22],0.7
same,fold induction at 60 µM,[23],0.7
same,fold induction at 60 µM,[24],0.8
same,fold induction at 60 µM,[25],0.8
same,fold induction at 60 µM,[26],0.8
same,Activity,[27],Active
same,Activity,Huh-7,inactive
